Data from ChEMBL document CHEMBL1125607, “Novel gonadotropin-releasing hormone antagonists: peptides incorporating modified N omega-cyanoguanidino moieties” (J Med Chem, 1991).
Values after ≈ are worked out from the molar mass of the structure shown. Active and inactive are the calls of the source. The calls are words filed in the database; no cut-off is given here. Where a SMILES comes first, the peptide text is derived from it. [ ]: non-standard residue; d: D form. The star is where a group is joined. Triazol3yl(1,2,4-5-NH2) = Nc1nc(*)n[nH]1; dPhe(4-Cl) = N[C@H](Cc1ccc(Cl)cc1)C(=O)O; d2Nal = N[C@H](Cc1ccc2ccccc2c1)C(=O)O; Lys(iPr) = CC(C)NCCCC[C@H](N)C(=O)O; d3Pal = N[C@H](Cc1cccnc1)C(=O)O; Nicotinoyl = O=C(c1cccnc1)*

Legend:
Rattus norvegicus [1] = species on record: Rattus norvegicus; experiment: In vitro histamine release by rat mast cells.; conditions: read-out: ED50 (the source's name)
[2] = target: T1, Gonadotropin-releasing hormone receptor (Rattus norvegicus, UniProt P30969); experiment: In vitro binding affinity of Gonadotropin-releasing hormone antagonist was measured in rat pituitary cell membranes; set-up: species or system Pituitary gland cell, Membrane
T1 sequence (P30969 whole entry): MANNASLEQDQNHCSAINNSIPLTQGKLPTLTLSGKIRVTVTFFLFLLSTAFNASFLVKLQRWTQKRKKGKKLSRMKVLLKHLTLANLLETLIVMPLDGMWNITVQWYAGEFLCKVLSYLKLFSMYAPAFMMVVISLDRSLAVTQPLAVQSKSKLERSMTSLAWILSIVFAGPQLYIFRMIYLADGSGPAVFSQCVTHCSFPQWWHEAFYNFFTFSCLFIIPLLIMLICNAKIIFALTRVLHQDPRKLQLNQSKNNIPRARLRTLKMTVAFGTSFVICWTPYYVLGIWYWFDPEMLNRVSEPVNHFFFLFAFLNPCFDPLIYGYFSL
Summary of the method: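 Displacement binding on pituitary cell membranes with [DAla6,NMe-Leu7,Pro9-NHEt]GnRH as standard; analogue KD values calculated from potencies relative to that standard derived from displacement data.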

Rattus norvegicus [3] = experiment: Potency (0.5 mg/rat) using anti-ovulatory assay, expressed as rat ovulating/total number of treated rats measured after sc administration; 8/18; type: functional, organism-based
[4] = target: Gonadotropin-releasing hormone receptor (Rattus norvegicus) (UniProt P30969); experiment: Antagonist potency at GnRH receptor relative to a standard ([Ac-delta3Pro, DFpa2, DTrp3,6]GnRH).
Rattus norvegicus [5] = experiment: Potency (1 mg/rat) using anti-ovulatory assay, expressed as rat ovulating/total number of treated rats measured after sc administration; 1/17; type: functional, organism-based
Rattus norvegicus [6] = experiment: Potency (2.5 mg/rat) using anti-ovulatory assay, expressed as rat ovulating/total number of treated rats measured after sc administration; 0/7; type: functional, organism-based
Rattus norvegicus [7] = experiment: Potency (1.0 mg/rat) using anti-ovulatory assay, expressed as rat ovulating/total number of treated rats measured after sc administration; 5/5; type: functional, organism-based
Rattus norvegicus [8] = experiment: Potency (2 mg/rat) using anti-ovulatory assay, expressed as rat ovulating/total number of treated rats measured after sc administration; 2/10; type: functional, organism-based
Rattus norvegicus [9] = experiment: Potency (2 mg/rat) using anti-ovulatory assay, expressed as rat ovulating/total number of treated rats measured after sc administration; 1/10; type: functional, organism-based
Rattus norvegicus [10] = experiment: Potency (5 mg/rat) using anti-ovulatory assay, expressed as rat ovulating/total number of treated rats measured after sc administration; 14/20; type: functional, organism-based
Rattus norvegicus [11] = experiment: Potency (1 mg/rat) using anti-ovulatory assay, expressed as rat ovulating/total number of treated rats measured after sc administration; 5/5; type: functional, organism-based
Rattus norvegicus [12] = experiment: Potency (2.5 mg/rat) using anti-ovulatory assay, expressed as rat ovulating/total number of treated rats measured after sc administration; 2/8; type: functional, organism-based
Rattus norvegicus [13] = experiment: Potency (0.5 mg/rat) using anti-ovulatory assay, expressed as rat ovulating/total number of treated rats measured after sc administration; 6/6; type: functional, organism-based
Rattus norvegicus [14] = experiment: Potency (1 mg/rat) using anti-ovulatory assay, expressed as rat ovulating/total number of treated rats measured after sc administration; 2/8; type: functional, organism-based

SMILES	EC50 (Rattus norvegicus [1]) [µg/mL]	Kd [2] [nM]	Relative potency [4]	also measured
CC(=O)N[C@H](Cc1ccc2ccccc2c1)C(=O)N[C@H](Cc1ccc(Cl)cc1)C(=O)N[C@H](Cc1cccnc1)C(=O)N[C@@H](CO)C(=O)N[C@@H](CCCCNC(=O)c1cccnc1)C(=O)N[C@H](CCCCNC(=O)c1cccnc1)C(=O)N[C@@H](CC(C)C)C(=O)N[C@@H](CCCCNC(C)C)C(=O)N1CCC[C@H]1C(=O)N[C@H](C)C(N)=O (Ac-[d2Nal][dPhe(4-Cl)][d3Pal]SK(Nicotinoyl)[dK](Nicotinoyl)L[Lys(iPr)]P[dA]-NH2)	> 300	–	–	–
CC(C)C[C@H](NC(=O)[C@@H](CCCCNC(=NC#N)NCc1ccccn1)NC(=O)[C@H](CCCCNC(=NC#N)NCc1ccccn1)NC(=O)[C@H](CO)NC(=O)[C@H](Cc1c[nH]c2ccccc12)NC(=O)[C@H](Cc1cnc[nH]1)NC(=O)[C@@H]1CCC(=O)N1)C(=O)N[C@@H](CCCCNC(C)C)C(=O)N1CCC[C@H]1C(=O)N[C@H](C)C(N)=O	–	0.27	–	–
CC(C)C[C@H](NC(=O)[C@@H](Cc1ccc(Nc2n[nH]c(N)n2)cc1)NC(=O)[C@H](Cc1ccc(Nc2n[nH]c(N)n2)cc1)NC(=O)[C@H](CO)NC(=O)[C@H](Cc1c[nH]c2ccccc12)NC(=O)[C@H](Cc1c[nH]cn1)NC(=O)[C@@H]1CCC(=O)N1)C(=O)N[C@@H](CCCCNC(C)C)C(=O)N1CCC[C@H]1C(=O)N[C@H](C)C(N)=O	50 (≈ 33.8 µM)	–	1.3	Activity (Rattus norvegicus [3]): Weak activity; Activity (Rattus norvegicus [5]): Active
CCCC/N=C(\NC#N)NCCC[C@@H](NC(=O)[C@H](Cc1c[nH]cn1)NC(=O)[C@@H]1CCC(=O)N1)C(=O)N[C@@H](CO)C(=O)N[C@@H](Cc1ccc(O)cc1)C(=O)N[C@H](Cc1cccnc1)C(=O)N[C@@H](CC(C)C)C(=O)N[C@@H](CCCCNC(C)C)C(=O)N1CCC[C@H]1C(=O)N[C@H](C)C(N)=O	–	–	1.6	Activity (Rattus norvegicus [6]): Active; Activity (Rattus norvegicus [7]): inactive
C/N=C(\NC#N)NCCCC[C@@H](NC(=O)[C@H](CCCCN/C(=N\C)NC#N)NC(=O)[C@H](CO)NC(=O)[C@H](Cc1c[nH]c2ccccc12)NC(=O)[C@H](Cc1c[nH]cn1)NC(=O)[C@@H]1CCC(=O)N1)C(=O)N[C@@H](CC(C)C)C(=O)N[C@@H](CCCCNC(C)C)C(=O)N1CCC[C@H]1C(=O)N[C@H](C)C(N)=O	–	0.24	–	Activity (Rattus norvegicus [8]): Active
CC(=O)N[C@H](Cc1ccc2ccccc2c1)C(=O)N[C@H](Cc1ccc(F)cc1)C(=O)N[C@H](Cc1c[nH]c2ccccc12)C(=O)N[C@@H](CO)C(=O)N[C@@H](Cc1ccc(O)cc1)C(=O)N[C@H](CCCN=C(N)N)C(=O)N[C@@H](CC(C)C)C(=O)N[C@@H](CCCN=C(N)N)C(=O)N1CCC[C@H]1C(=O)NCC(N)=O (HELM PEPTIDE1{[ac].[O=C([C@@H](Cc1ccc2ccccc2c1)N[*:1])[*:2]].[O=C([C@@H](Cc1ccc(F)cc1)N[*:1])[*:2]].[dW].S.Y.[dR].L.R.P.G.[am]}$$$$V2.0)	0.17 (≈ 0.118 µM)	–	–	–
CC(=O)N[C@H](Cc1ccc2ccccc2c1)C(=O)N[C@H](Cc1ccc(Cl)cc1)C(=O)N[C@H](Cc1cccnc1)C(=O)N[C@@H](CO)C(=O)N[C@@H](CCCCNc1n[nH]c(N)n1)C(=O)N[C@H](CCCCNc1n[nH]c(N)n1)C(=O)N[C@@H](CC(C)C)C(=O)N[C@@H](CCCCNC(C)C)C(=O)N1CCC[C@H]1C(=O)N[C@H](C)C(N)=O (Ac-[d2Nal][dPhe(4-Cl)][d3Pal]SK(Triazol3yl(1,2,4-5-NH2))[dK](Triazol3yl(1,2,4-5-NH2))L[Lys(iPr)]P[dA]-NH2)	–	0.48	–	–
CC(C)C[C@H](NC(=O)[C@@H](CCCN=C(N)N)NC(=O)[C@H](Cc1ccc(O)cc1)NC(=O)[C@H](CO)NC(=O)[C@@H](Cc1cccnc1)NC(=O)[C@H](Cc1c[nH]cn1)NC(=O)[C@@H]1CCC(=O)N1)C(=O)N[C@@H](CCCCNc1n[nH]c(N)n1)C(=O)N1CCC[C@H]1C(=O)N[C@H](C)C(N)=O	19 (≈ 14.5 µM)	–	–	–
CCCC/N=C(\NC#N)NCCCC[C@@H](NC(=O)[C@H](Cc1c[nH]cn1)NC(=O)[C@@H]1CCC(=O)N1)C(=O)N[C@@H](CO)C(=O)N[C@@H](Cc1ccc(O)cc1)C(=O)N[C@H](CCCCN/C(=N/CCCC)NC#N)C(=O)N[C@@H](CC(C)C)C(=O)N[C@@H](CCCCNC(C)C)C(=O)N1CCC[C@H]1C(=O)N[C@H](C)C(N)=O	50 (≈ 34 µM)	–	–	–
CC(C)C[C@H](NC(=O)[C@@H](Cc1cccnc1)NC(=O)[C@H](Cc1ccc(O)cc1)NC(=O)[C@H](CO)NC(=O)[C@@H](Cc1cccnc1)NC(=O)[C@H](Cc1cnc[nH]1)NC(=O)[C@@H]1CCC(=O)N1)C(=O)N[C@@H](CCCCNC(C)C)C(=O)N1CCC[C@H]1C(=O)N[C@H](C)C(N)=O	–	0.08	–	–
CC(C)C[C@H](NC(=O)[C@@H](CCCCNc1n[nH]c(N)n1)NC(=O)[C@H](CCCCNc1n[nH]c(N)n1)NC(=O)[C@H](CO)NC(=O)[C@H](Cc1c[nH]c2ccccc12)NC(=O)[C@H](Cc1c[nH]cn1)NC(=O)[C@@H]1CCC(=O)N1)C(=O)N[C@@H](CCCCNC(C)C)C(=O)N1CCC[C@H]1C(=O)N[C@H](C)C(N)=O	–	–	0.23	Activity (Rattus norvegicus [9]): Active
CC(C)C[C@H](NC(=O)[C@@H](CCCCNc1n[nH]c(N)n1)NC(=O)[C@H](Cc1ccc(O)cc1)NC(=O)[C@H](CO)NC(=O)[C@@H](CCCCNc1n[nH]c(N)n1)NC(=O)[C@H](Cc1c[nH]cn1)NC(=O)[C@@H]1CCC(=O)N1)C(=O)N[C@@H](CCCCNC(C)C)C(=O)N1CCC[C@H]1C(=O)N[C@H](C)C(N)=O	> 150	–	–	–
CC(C)C[C@H](NC(=O)[C@@H](CCCCNC(=NC#N)NC1CCCCC1)NC(=O)[C@H](CCCCNC(=NC#N)NC1CCCCC1)NC(=O)[C@H](CO)NC(=O)[C@H](Cc1c[nH]c2ccccc12)NC(=O)[C@H](Cc1cnc[nH]1)NC(=O)[C@@H]1CCC(=O)N1)C(=O)N[C@@H](CCCCNC(C)C)C(=O)N1CCC[C@H]1C(=O)N[C@H](C)C(N)=O	–	1.2	–	–
CCCC/N=C(\NC#N)NCCCC[C@H](NC(=O)[C@H](CC(C)C)NC(=O)[C@@H](CCCCNC(=O)c1cccnc1)NC(=O)[C@H](CCCCNC(=O)c1cccnc1)NC(=O)[C@H](CO)NC(=O)[C@H](Cc1c[nH]c2ccccc12)NC(=O)[C@H](Cc1c[nH]cn1)NC(=O)[C@@H]1CCC(=O)N1)C(=O)N1CCC[C@H]1C(=O)N[C@H](C)C(N)=O	–	0.45	0.3	Activity (Rattus norvegicus [10]): Weak activity
CCCCNC(=NC#N)NCCCC[C@@H](NC(=O)[C@H](Cc1ccc(O)cc1)NC(=O)[C@H](CO)NC(=O)[C@@H](Cc1cccnc1)NC(=O)[C@H](Cc1cnc[nH]1)NC(=O)[C@@H]1CCC(=O)N1)C(=O)N[C@@H](CC(C)C)C(=O)N[C@@H](CCCNC(=N)N)C(=O)N1CCC[C@H]1C(=O)N[C@H](C)C(N)=O	–	1.7	–	–
CC(C)C[C@H](NC(=O)[C@@H](CCCNC(=N)N)NC(=O)[C@H](Cc1ccc(O)cc1)NC(=O)[C@H](CO)NC(=O)[C@@H](CCCCNc1nnc(N)[nH]1)NC(=O)[C@H](Cc1cnc[nH]1)NC(=O)[C@@H]1CCC(=O)N1)C(=O)N[C@@H](CCCCNC(C)C)C(=O)N1CCC[C@H]1C(=O)N[C@H](C)C(N)=O	–	0.27	–	–
CCCCCC/N=C(\NC#N)NCCCC[C@H](NC(=O)[C@H](CO)NC(=O)[C@H](Cc1c[nH]c2ccccc12)NC(=O)[C@H](Cc1c[nH]cn1)NC(=O)[C@@H]1CCC(=O)N1)C(=O)N[C@H](CCCCN/C(=N/CCCCCC)NC#N)C(=O)N[C@@H](CC(C)C)C(=O)N[C@@H](CCCCNC(C)C)C(=O)N1CCC[C@H]1C(=O)N[C@H](C)C(N)=O	–	3.3	0.14	Activity (Rattus norvegicus [11]): inactive; Activity (Rattus norvegicus [12]): Weak activity
CC(C)C[C@H](NC(=O)[C@@H](CCCC/N=C(/NC#N)NC(C)C)NC(=O)[C@H](CCCC/N=C(/NC#N)NC(C)C)NC(=O)[C@H](CO)NC(=O)[C@H](Cc1c[nH]c2ccccc12)NC(=O)[C@H](Cc1c[nH]cn1)NC(=O)[C@@H]1CCC(=O)N1)C(=O)N[C@@H](CCCCNC(C)C)C(=O)N1CCC[C@H]1C(=O)N[C@H](C)C(N)=O	–	0.32	0.3	Activity (Rattus norvegicus [13]): inactive; Activity (Rattus norvegicus [14]): Active
CC(C)C[C@H](NC(=O)[C@@H](CCCNc1n[nH]c(N)n1)NC(=O)[C@H](CCCNc1n[nH]c(N)n1)NC(=O)[C@H](CO)NC(=O)[C@H](Cc1c[nH]c2ccccc12)NC(=O)[C@H](Cc1c[nH]cn1)NC(=O)[C@@H]1CCC(=O)N1)C(=O)N[C@@H](CCCCNC(C)C)C(=O)N1CCC[C@H]1C(=O)N[C@H](C)C(N)=O	158 (≈ 114 µM)	0.21	0.2	Activity (Rattus norvegicus [9]): Active
